T cruzi inh: inhibitors of intracellular T. cruzi growth, primary screen, luminescence, NIH3T3 host cells; T. cruzi beta-gal in NIH3T3, 90 h; inhibition, % (concentration not given with the values); 300,000 tested, 1.4% active; AID 1885, 2009;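 active = mean inhibition across valid replicates above about 55%, limit read from the data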;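 also: signal also drops with host cell toxicity which is not excluded here; higher percent means less beta-gal luminescence so fewer parasites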
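assay system = mouse NIH/3T3 fibroblasts infected with β-gal-expressing T. cruzi Tulahuen C4 | input = 5,000 NIH/3T3 host cells per well | buffer or medium = DMEM plus 2% FBS | timing = 3 h host attachment, then at least 90 h co-culture | measured by = GalScreen luminescence, 60 min | evaluation = luminescence reflecting intracellular parasite burden, expressed as percent inhibition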
SKKanGAS inh: S. pyogenes SKKanGAS growth inhibitors in kanamycin, primary screen, streptokinase expression inhibitor project, SKKanGAS strain, BacTiter-Glo luminescence; 6 h; inhibition, % at 7.5 µM; 300,000 tested, 1.3% active; AID 1662, 2009;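 active = mean replicate score, as percent of positive control median, at least 50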;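 also: strain carries kanamycin resistance gene driven by streptokinase promoter and grows in 40 µg/ml kanamycin; loss of luminescence reflects streptokinase promoter inhibition or plain growth inhibition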
Lmaj promast: Leishmania major promastigote growth inhibition, primary screen; AID 1063, 2008; 200,000 tested, 9% active; inhibition, % at 10 µM; Leishmania major promastigotes, resazurin fluorescence viability; in the data active = inhibition above about 50%;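 also: promastigotes grown with compound for 44 hours at 28 °C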
CSC inhib: cancer stem cell viability inhibitors, primary screen, luminescence; cancer stem cell-like cells viability; inhibition, % at 7.5 µM; 300,000 tested, 1.1% active; in the data active = inhibition above about 75%; tested in HMLE shEcad cells
Mdm2 MdmX PPI: inhibitors of human Mdm2-MdmX association, primary screen, cell-based, luminescence, split luciferase, SaOS-2, uHTS; Protein Mdm4 (Homo sapiens) + E3 ubiquitin-protein ligase Mdm2 (Homo sapiens), …; SaOS-2 split-luciferase Mdm2/MdmX complementation; inhibition, % at 8 µM; 330,000 tested, 3% active; AID 485346, 2010;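 active = inhibition of at least 50% at 8 µM in the primary screen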
Beta apoptosis: inhibitors of cytokine-induced beta cell apoptosis, primary screen, luminescence; 300,000 tested, 0.8% active; AID 435005, 2010; INS-1E cytokine-induced death, ATP luminescence, 48 h; percent of positive-control rescue, neutral wells zero; protection from apoptosis, % (concentration not given with the values);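 active = Every replicate reaches about 75%, or at least half do and their mean reaches it too, limit read from the data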;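 also: higher means more ATP so stronger rescue from cytokine killing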
Numbers stand for hits; . = inactive; ? = inconclusive; / = not tested or not shown. Most compounds without a hit are left out; they make up all but 9.4% or so of the library.

SMILES	T cruzi inh	SKKanGAS inh	Lmaj promast	CSC inhib	Mdm2 MdmX PPI	Beta apoptosis
CC(CC(=O)N(C)c1c(N)n(Cc2ccccc2)c(=O)[nH]c1=O)c1ccccc1 (stereo not given)	.	.	/	.	.	.
CC12CCC(CC1)C(C)(C)O2	.	100	/	.	/	.
C=CCn1c(SCC(=O)N2CC(=O)Nc3ccccc32)nc2scc(-c3ccccc3)c2c1=O	.	.	94.4	/	.	.
O=S(=O)(NC1c2cccc3cccc(c23)C1N1CCN(CCO)CC1)c1ccccc1 (stereo not given)	.	.	71.1	/	/	/
C/C(Cn1cnc([N+](=O)[O-])n1)=N\NC(=O)c1cccc(F)c1	62.8	.	.	.	.	.
O=C(NNCC(O)COc1ccccc1)c1ccccc1 (stereo not given)	.	.	.	.	.	.
O=C(NCc1cccc(Br)c1)C1CC(c2ccccc2[N+](=O)[O-])=NO1 (stereo not given)	.	.	/	.	.	.
C/C(=N/NC(=O)C(O)(c1ccccc1)c1ccccc1)c1ccc([N+](=O)[O-])o1	75	.	96	.	.	.
Cc1cc(C)c(C)c(S(=O)(=O)N[C@@H](C)C(=O)OCC(=O)NC2CCCC(C)C2C)c1C (stereo not given in full)	/	/	/	.	.	.
O=C(COc1ccccc1Br)NCCc1nc2ccccc2[nH]1	.	.	.	.	.	.
Cc1ccc(-c2nc(SCC(=O)Nc3cc(S(=O)(=O)N4CCCCC4)ccc3Cl)n[nH]2)cc1	.	.	58	.	.	.
COc1ccccc1NC(=O)C1CCN(S(=O)(=O)c2ccc3c(c2)NC(=O)C(C)S3)CC1 (stereo not given)	.	.	/	.	.	.
CCC1CCC(C(=O)NC(CCSC)C(=O)NCCc2ccc(S(N)(=O)=O)cc2)CC1 (stereo not given)	.	.	/	.	.	.
Cc1cc(C)c2c(C)[nH]nc2n1	.	.	/	.	.	161.5
CC(=O)C1=C(O)C(=O)N(C)C1c1ccccc1[N+](=O)[O-] (stereo not given)	.	.	/	.	.	.
O=C1C=C(N2CCCCC2)c2ccccc2C1=O	.	82	/	97	.	117
CCCCc1nc2cc(C(=O)N3CCC(OCCOC)CC3)ccc2o1	.	63	/	.	.	.
Cc1cc(F)ccc1S(=O)(=O)Nc1ccccc1C(=O)NCc1cccnc1	.	.	.	.	.	.
NC(=O)NC(=O)CSc1nc2sc(-c3ccccc3)cc2c(=O)n1-c1ccccc1	.	62	.	.	.	.
OCC1(CCc2ccccc2)CCN(Cc2ccccc2Cl)CC1	.	.	57	.	.	.
Fc1ccccc1N1CCN(CCCc2ccccc2)CC1	.	.	/	.	.	.
Cc1ccc(Cl)cc1N1CCN(S(=O)(=O)c2cccc(S(=O)(=O)N3CCCC3)c2)CC1	.	.	61	.	.	.
N#Cc1cccc(C(c2nnnn2C2CCCC2)N2CCC(Cc3ccccc3)CC2)c1 (stereo not given)	.	.	65	.	.	.
Cc1cccc(NC(=O)c2nc[nH]c2C(=O)NCCCCCNC(=O)OC(C)(C)C)c1	/	/	/	.	.	.
O=C(N/N=C/c1ccc([N+](=O)[O-])o1)c1ccccc1NS(=O)(=O)c1cccs1	.	.	/	.	.	.
SMILES	T cruzi inh	SKKanGAS inh	Lmaj promast	CSC inhib	Mdm2 MdmX PPI	Beta apoptosis
Cc1cc(C(C)(C)C)ccc1OCCCCN1CCCC1	.	.	99	?	.	.
CN(C)CCNC(=O)c1cc2c(s1)-c1ccccc1OC2	.	.	91.3	.	.	.
CCCCc1ccc(NC(=O)CN2NS(=O)(=O)c3ccccc3C2=O)cc1	.	.	.	.	.	.
CCOC(=O)c1ccc(NS(=O)(=O)N2CCCCCC2)cc1	.	.	94.6	.	.	.
O=C(Nc1cccc2ccccc12)c1nn(C23CC4CC(CC(C4)C2)C3)cc1[N+](=O)[O-]	.	.	80.6	.	.	.
CC(C)CCC(CCNCc1ccccn1)c1ccc(Cl)cc1 (stereo not given)	.	51	/	.	.	.
C[C@H]1COc2c(C3(N)CC3)c(F)cc3c(=O)c(C(=O)O)cn1c23	.	65.6	/	.	/	.
CC(=O)NC1=NN(C(C)=O)C(C)(CC(=O)OC(C)(C)C)S1 (stereo not given)	.	.	.	.	.	.
O=C(COc1ccc(Br)cc1Cl)NC(=O)NCc1ccccc1	.	.	54	.	.	.
Cc1ccc(-n2nnnc2SCC(=O)c2cc(C)n(CC3CCCO3)c2C)cc1 (stereo not given)	58	.	/	.	.	.
CC(=O)/C(=N\Nc1ccccc1)Oc1ccc(Br)cc1	.	.	/	.	.	.
COc1ccccc1CC(=O)NC1CCN(Cc2ccccc2)CC1	.	.	/	.	.	.
Cc1cc(C)c(OCCCCN(C)C)c(Br)c1	70.5	.	84.8	.	.	.
S=C(Nc1ccc(Cl)cc1)NC1CC2CCCC(C1)N2C1CCCC1 (stereo not given)	.	.	77.1	.	.	.
Cc1cc(C)cc(C(=O)N2CC(C)SC2=Nc2cccc(S(=O)(=O)N(C)C)c2)c1 (stereo not given)	.	.	98.0	.	.	.
CN(C)CCCOc1ccc2c(c1)Sc1ccccc1CC2=O	.	.	100	.	.	.
CCC(C)n1c(C)nc2c(c1=O)c1nc3ccccc3nc1n2CCC1=CCCCC1 (stereo not given)	59	.	57	.	.	.
O=C(N/N=C/c1cc([N+](=O)[O-])ccc1O)c1cccc2cc[nH]c12	57	89	/	88	.	100
CC(=O)Nc1ccc(S(=O)(=O)Nc2nc3ccccc3nc2Nc2ccc(O)cc2)cc1	.	.	/	.	.	.
O=C(NCc1ccco1)/C(=C/c1cccnc1)NC(=O)c1cccc(Br)c1	.	.	.	.	.	/
CCOC(=O)c1c(NC(C)=O)sc2c(OC)c(Br)ccc12	.	.	.	.	.	.
O=C(Nc1ccc(NC(=O)C2CCCCC2)nc1)c1ccccn1	.	.	71.3	.	.	.
CC(=O)Nc1ccc(NC(=O)C(C)N(C)CC(=O)Nc2ccccc2Br)cc1 (stereo not given)	.	.	/	.	/	.
Cc1cccc(-n2nnnc2SCC(=O)c2cc(C)n(CC3CCCO3)c2C)c1 (stereo not given)	.	.	.	/	.	.
Cc1ccc(C)c(NC(=S)N2CCC(c3nc4ccccc4s3)CC2)c1	60	.	.	.	.	.

From PubChem
